Measurements as given in ChEMBL document CHEMBL3526002, “Tissue distribution and identification of radioactivity components at elimination phase after oral administration of [¹⁴C]CS-1036, an α-amylase inhibitor, to rats” (Drug Metab Dispos, 2013).

How the values were obtained:
Format in all cases: ADME, organism-based
[1] = system: Liver; test: Drug uptake in albino F344/DuCrlCrlj rat liver assessed as ng equivalent of CS-1036 at 5 mg/kg, po after 8 hrs by liquid scintillation counting; design: dose 5 mg/kg, dosed compound name [14C]CS-1036, route oral; conditions: in vivo
[2] = system: Aorta; test: Drug uptake in albino F344/DuCrlCrlj rat aorta at 5 mg/kg, po after 4 hrs by liquid scintillation counting; design: dose 5 mg/kg, dosed compound name [14C]CS-1036, route oral; conditions: in vivo
[3] = system: Aorta; test: Drug uptake in albino F344/DuCrlCrlj rat aorta at 5 mg/kg, po after 1 hr by liquid scintillation counting; design: dose 5 mg/kg, dosed compound name [14C]CS-1036, route oral; conditions: in vivo
[4] = system: Cerebrum; test: Drug uptake in albino F344/DuCrlCrlj rat cerebrum at 5 mg/kg, po after 1 hr by liquid scintillation counting; design: dose 5 mg/kg, dosed compound name [14C]CS-1036, route oral; conditions: in vivo
Summary of the method: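 Single oral [14C]CS-1036 at 5 mg/kg was given to male rats (159–167 g; n = 3). Cerebrum was collected after aortic bleeding at 1, 4, 8, 24, 72, 168 or 336 h, weighed, and homogenized in 2 volumes of saline. A 0.5 ml aliquot was solubilized in Soluene-350 and counted by LSC with external-standard correction. Results are in ng equivalent/g tissue from specific activity and sample weight.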

[5] = Drug uptake in albino F344/DuCrlCrlj rat urinary bladder assessed as ng equivalent of CS-1036 at 5 mg/kg, po after 168 hrs by liquid scintillation counting; design: dose 5 mg/kg, dosed compound name [14C]CS-1036, route oral; conditions: in vivo
[6] = system: Stomach; test: Drug uptake in albino F344/DuCrlCrlj rat stomach at 5 mg/kg, po after 24 hrs by liquid scintillation counting; design: dose 5 mg/kg, dosed compound name [14C]CS-1036, route oral; conditions: in vivo
[7] = system: Adrenal gland; test: Drug uptake in albino F344/DuCrlCrlj rat adrenal gland at 5 mg/kg, po after 4 hrs by liquid scintillation counting; design: dose 5 mg/kg, dosed compound name [14C]CS-1036, route oral; conditions: in vivo
[8] = Drug uptake in albino F344/DuCrlCrlj rat thyroid gland assessed as ng equivalent of CS-1036 at 5 mg/kg, po after 24 hrs by liquid scintillation counting; design: dose 5 mg/kg, dosed compound name [14C]CS-1036, route oral; conditions: in vivo
[9] = system: Cerebellum; test: Drug uptake in albino F344/DuCrlCrlj rat cerebellum at 5 mg/kg, po after 168 hrs by liquid scintillation counting; design: dose 5 mg/kg, dosed compound name [14C]CS-1036, route oral; conditions: in vivo
[10] = system: Liver; test: Drug uptake in albino F344/DuCrlCrlj rat liver assessed as ng equivalent of CS-1036 at 5 mg/kg, po after 72 hrs by liquid scintillation counting; design: dose 5 mg/kg, dosed compound name [14C]CS-1036, route oral; conditions: in vivo
[11] = system: Adrenal gland; test: Drug uptake in albino F344/DuCrlCrlj rat adrenal gland assessed as ng equivalent of CS-1036 at 5 mg/kg, po after 72 hrs by liquid scintillation counting; design: dose 5 mg/kg, dosed compound name [14C]CS-1036, route oral; conditions: in vivo
[12] = system: Adrenal gland; test: Drug uptake in albino F344/DuCrlCrlj rat adrenal gland at 5 mg/kg, po after 168 hrs by liquid scintillation counting; design: dose 5 mg/kg, dosed compound name [14C]CS-1036, route oral; conditions: in vivo
[13] = system: Plasma; test: Drug uptake in albino F344/DuCrlCrlj rat plasma assessed as ng equivalent of CS-1036 at 5 mg/kg, po after 8 hrs by liquid scintillation counting; design: dose 5 mg/kg, dosed compound name [14C]CS-1036, route oral; conditions: in vivo
[14] = system: Blood; test: Drug uptake in albino F344/DuCrlCrlj rat blood at 5 mg/kg, po after 336 hrs by liquid scintillation counting; design: dose 5 mg/kg, dosed compound name [14C]CS-1036, route oral; conditions: in vivo
Summary of the method: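 Male F344/DuCrlCrlj rats (159–167 g; n = 3 per time point) received a single oral dose of [14C]CS-1036 at 5 mg/kg. Blood was taken from the abdominal aorta at 1, 4, 8, 24, 72, 168 and 336 h. Radioactivity was counted by LSC with external-standard efficiency correction. Results were converted to ng equivalent of CS-1036/ml using specific activity and sample volume, and reported as mean + S.D.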

[15] = system: Cerebellum; test: Drug uptake in albino F344/DuCrlCrlj rat cerebellum at 5 mg/kg, po after 8 hrs by liquid scintillation counting; design: dose 5 mg/kg, dosed compound name [14C]CS-1036, route oral; conditions: in vivo
[16] = system: Pancreas; test: Drug uptake in albino F344/DuCrlCrlj rat pancreas at 5 mg/kg, po after 24 hrs by liquid scintillation counting; design: dose 5 mg/kg, dosed compound name [14C]CS-1036, route oral; conditions: in vivo
[17] = system: Zone of skin; test: Drug uptake in albino F344/DuCrlCrlj rat skin at 5 mg/kg, po after 8 hrs by liquid scintillation counting; design: dose 5 mg/kg, dosed compound name [14C]CS-1036, route oral; conditions: in vivo
[18] = system: Liver; test: Drug uptake in albino F344/DuCrlCrlj rat liver at 5 mg/kg, po after 4 hrs by liquid scintillation counting; design: dose 5 mg/kg, dosed compound name [14C]CS-1036, route oral; conditions: in vivo
[19] = system: Aorta; test: Drug uptake in albino F344/DuCrlCrlj rat aorta assessed as ng equivalent of CS-1036 at 5 mg/kg, po after 8 hrs by liquid scintillation counting; design: dose 5 mg/kg, dosed compound name [14C]CS-1036, route oral; conditions: in vivo
[20] = system: Plasma; test: Drug uptake in albino F344/DuCrlCrlj rat plasma assessed as ng equivalent of CS-1036 at 5 mg/kg, po after 4 hrs by liquid scintillation counting; design: dose 5 mg/kg, dosed compound name [14C]CS-1036, route oral; conditions: in vivo
[21] = system: Aorta; test: Drug uptake in albino F344/DuCrlCrlj rat aorta at 5 mg/kg, po after 72 hrs by liquid scintillation counting; design: dose 5 mg/kg, dosed compound name [14C]CS-1036, route oral; conditions: in vivo
[22] = Drug uptake in albino F344/DuCrlCrlj rat eyeball assessed as ng equivalent of CS-1036 at 5 mg/kg, po after 168 hrs by liquid scintillation counting; design: dose 5 mg/kg, dosed compound name [14C]CS-1036, route oral; conditions: in vivo
[23] = system: Thymus; test: Drug uptake in albino F344/DuCrlCrlj rat thymus assessed as ng equivalent of CS-1036 at 5 mg/kg, po after 72 hrs by liquid scintillation counting; design: dose 5 mg/kg, dosed compound name [14C]CS-1036, route oral; conditions: in vivo
[24] = system: Cerebellum; test: Drug uptake in albino F344/DuCrlCrlj rat cerebellum assessed as ng equivalent of CS-1036 at 5 mg/kg, po after 4 hrs by liquid scintillation counting; design: dose 5 mg/kg, dosed compound name [14C]CS-1036, route oral; conditions: in vivo
[25] = Drug uptake in albino F344/DuCrlCrlj rat bone marrow at 5 mg/kg, po after 168 hrs by liquid scintillation counting; design: dose 5 mg/kg, dosed compound name [14C]CS-1036, route oral; conditions: in vivo
[26] = Drug uptake in albino F344/DuCrlCrlj rat thyroid gland assessed as ng equivalent of CS-1036 at 5 mg/kg, po after 168 hrs by liquid scintillation counting; design: dose 5 mg/kg, dosed compound name [14C]CS-1036, route oral; conditions: in vivo
[27] = system: Spleen; test: Drug uptake in albino F344/DuCrlCrlj rat spleen at 5 mg/kg, po after 168 hrs by liquid scintillation counting; design: dose 5 mg/kg, dosed compound name [14C]CS-1036, route oral; conditions: in vivo
[28] = system: Zone of skin; test: Drug uptake in albino F344/DuCrlCrlj rat skin at 5 mg/kg, po after 336 hrs by liquid scintillation counting; design: dose 5 mg/kg, dosed compound name [14C]CS-1036, route oral; conditions: in vivo
[29] = system: Plasma; test: Drug metabolism in albino F344/DuCrlCrlj rat plasma protein assessed as unbound parent compound and metabolite M1 level at 10 mg/kg, po administered for 5 days by liquid scintillation counting; design: dose 10 mg/kg, dosed compound name [14C]CS-1036, route oral; conditions: in vivo, 120 h
Summary of the method: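 Male F344/DuCrlCrlj rats (n = 3) received oral [14C]CS-1036 at 10 mg/kg/day for 5 days at 24-h intervals, with food freely available. Plasma was taken from the abdominal aorta 24 h after the fifth dose and pooled. It was precipitated with acetonitrile, and the pellets were washed with 0.4 M TCA, 80% methanol and 30% ether/ethanol until washes were below twice background. Pellets were HCl-hydrolysed, and recovered radioactivity was counted by LSC.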

[30] = Drug uptake in albino F344/DuCrlCrlj rat testis at 5 mg/kg, po after 4 hrs by liquid scintillation counting; design: dose 5 mg/kg, dosed compound name [14C]CS-1036, route oral; conditions: in vivo
[31] = system: Thymus; test: Drug uptake in albino F344/DuCrlCrlj rat thymus at 5 mg/kg, po after 336 hrs by liquid scintillation counting; design: dose 5 mg/kg, dosed compound name [14C]CS-1036, route oral; conditions: in vivo
[32] = system: Small intestine; test: Drug uptake in albino F344/DuCrlCrlj rat small intestine at 5 mg/kg, po after 8 hrs by liquid scintillation counting; design: dose 5 mg/kg, dosed compound name [14C]CS-1036, route oral; conditions: in vivo
[33] = system: Harderian gland; test: Drug uptake in albino F344/DuCrlCrlj rat harderian gland at 5 mg/kg, po after 4 hrs by liquid scintillation counting; design: dose 5 mg/kg, dosed compound name [14C]CS-1036, route oral; conditions: in vivo
[34] = system: Spleen; test: Drug uptake in albino F344/DuCrlCrlj rat spleen at 5 mg/kg, po after 4 hrs by liquid scintillation counting; design: dose 5 mg/kg, dosed compound name [14C]CS-1036, route oral; conditions: in vivo

C[C@H]1O[C@@H](O[C@H]2[C@H](O)[C@@H](O)[C@@H](O[14C@H]3[14C@H](O)[14CH2]N[14C@@H]3[14CH2]O)O[C@@H]2CO)[C@H](O)[C@@H](O)[C@@H]1O
Radiolabel recovery [1]: 116 ngequiv/g | Radiolabel recovery [2]: 23.9 ngequiv/g | Radiolabel recovery [3]: 50.6 ngequiv/g | Radiolabel recovery [4]: 8.81 ngequiv/g | Radiolabel recovery [5]: 6.6 ngequiv/g | Radiolabel recovery [6]: 118 ngequiv/g | Radiolabel recovery [7]: 33.3 ngequiv/g | Radiolabel recovery [8]: 20 ngequiv/g | Radiolabel recovery [9]: 7.12 ngequiv/g | Radiolabel recovery [10]: 629 ngequiv/g | Radiolabel recovery [11]: 30.3 ngequiv/g | Radiolabel recovery [12]: 78.9 ngequiv/g | Radiolabel recovery [13]: 10.8 ngequiv/ml | Radiolabel recovery [14]: 5.27 ngequiv/ml | Radiolabel recovery [15]: 8.3 ngequiv/g | Radiolabel recovery [16]: 310 ngequiv/g | Radiolabel recovery [17]: 60.3 ngequiv/g | Radiolabel recovery [18]: 276 ngequiv/g | Radiolabel recovery [19]: 42.1 ngequiv/g | Radiolabel recovery [20]: 26.7 ngequiv/ml | Radiolabel recovery [21]: 35.8 ngequiv/g | Radiolabel recovery [22]: 2.3 ngequiv/g | Radiolabel recovery [23]: 6.6 ngequiv/g | Radiolabel recovery [24]: 0.6 ngequiv/g | Radiolabel recovery [25]: 47 ngequiv/g | Radiolabel recovery [26]: 29.9 ngequiv/g | Radiolabel recovery [27]: 18.3 ngequiv/g | Radiolabel recovery [28]: 24.9 ngequiv/g | Radiolabel recovery [29]: 11.3% | Radiolabel recovery [30]: 22.3 ngequiv/g | Radiolabel recovery [31]: 5.1 ngequiv/g | Radiolabel recovery [32]: 121 ngequiv/g | Radiolabel recovery [33]: 39.1 ngequiv/g | Radiolabel recovery [34]: 35.1 ngequiv/g
